Active and inactive are the calls of the source. The rule behind the calls is not given here.
How the values were obtained:
MONO-MAC-6 [1] = experiment: Upregulation of PTX3 mRNA expression level in LPS-stimulated human MONO-MAC-6 cells at 5 uM preincubated for 30 mins followed by LPS stimulation measured after 2 hrs by oligonucleotide array hybridization assay (reference value: 1.56); type: functional
MONO-MAC-6 [2] = experiment: Downregulation of TNFalpha mRNA expression level in LPS-stimulated human MONO-MAC-6 cells at 5 uM preincubated for 30 mins followed by LPS stimulation measured after 6 hrs by qRT-PCR method (reference value: 2.17); type: functional
[3] = biological target: T1, Sphingomyelin phosphodiesterase (Homo sapiens) (UniProt P17405); experiment: Inhibition of mmLDL-stimulated acid sphingomyelinase in human PBMC lysates up to 10 uM preincubated for 30 mins followed by mmLDL stimulation measured after 4 hrs by YO-PRO-1/Hoechst 33342 staining based assay
T1 sequence (whole entry): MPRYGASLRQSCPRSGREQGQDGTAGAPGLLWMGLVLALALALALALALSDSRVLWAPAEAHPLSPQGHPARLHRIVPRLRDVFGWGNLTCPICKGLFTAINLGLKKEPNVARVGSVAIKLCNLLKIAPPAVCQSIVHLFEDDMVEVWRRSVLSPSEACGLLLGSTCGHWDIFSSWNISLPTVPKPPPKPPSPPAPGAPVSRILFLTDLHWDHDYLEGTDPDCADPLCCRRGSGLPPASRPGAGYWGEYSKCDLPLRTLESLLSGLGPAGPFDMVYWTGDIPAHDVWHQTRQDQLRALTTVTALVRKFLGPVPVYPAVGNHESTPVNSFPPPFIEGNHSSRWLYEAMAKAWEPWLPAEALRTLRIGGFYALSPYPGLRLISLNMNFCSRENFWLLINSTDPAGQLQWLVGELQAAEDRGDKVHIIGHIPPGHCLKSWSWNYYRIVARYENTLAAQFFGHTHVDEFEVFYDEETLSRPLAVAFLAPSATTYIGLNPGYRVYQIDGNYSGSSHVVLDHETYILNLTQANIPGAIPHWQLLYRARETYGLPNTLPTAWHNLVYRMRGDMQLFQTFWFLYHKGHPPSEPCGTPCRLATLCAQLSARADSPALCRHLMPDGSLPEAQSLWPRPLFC

MONO-MAC-6 [4] = experiment: Upregulation of CCL4 mRNA expression level in LPS-stimulated human MONO-MAC-6 cells at 5 uM preincubated for 30 mins followed by LPS stimulation measured after 6 hrs by oligonucleotide array hybridization assay (reference value: 6.37); type: functional
[5] = biological target: T2, Acid ceramidase (Homo sapiens) (UniProt Q13510); experiment: Inhibition of mmLDL-stimulated acid ceramidase in human PBMC assessed as ratio of C24:1-ceramide/lipid phosphate level at 10 uM preincubated for 30 mins followed by mmLDL stimulation measured after 4 hrs by HPLC method (reference value: 1.16); type: cell-based
T2 sequence (whole entry): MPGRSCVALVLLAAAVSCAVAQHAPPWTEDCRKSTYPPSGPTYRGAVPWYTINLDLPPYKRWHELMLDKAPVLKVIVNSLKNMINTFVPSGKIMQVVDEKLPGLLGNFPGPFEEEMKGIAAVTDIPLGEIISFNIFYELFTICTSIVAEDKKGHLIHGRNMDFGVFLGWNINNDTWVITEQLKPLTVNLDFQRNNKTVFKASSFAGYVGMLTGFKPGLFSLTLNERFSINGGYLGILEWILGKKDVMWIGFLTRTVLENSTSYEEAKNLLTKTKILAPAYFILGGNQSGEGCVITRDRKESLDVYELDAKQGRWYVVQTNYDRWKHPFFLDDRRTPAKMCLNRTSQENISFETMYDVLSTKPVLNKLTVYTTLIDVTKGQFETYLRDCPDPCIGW
Outline: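 Human macrophages from primary culture were preincubated 30 min with 10 µM compound. They were then stimulated 4 h with mmLDL (54 µg/mL), TNFalpha (3 ng/mL) or exogenous C6-ceramide (10 µM), or left unstimulated. Individual ceramide species (C16 and C24:1) were quantified in the cell lipid extracts.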

MONO-MAC-6 [6] = experiment: Downregulation of CCL4 mRNA expression level in human MONO-MAC-6 cells at 5 uM incubated for 30 mins measured after 2 hrs by oligonucleotide array hybridization assay relative to control; type: functional
Outline: (§1)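 Total RNA was isolated, transcribed and labeled with DY-647 dye, then co-hybridized with DY-548-labeled cDNA from untreated cells on an inflammation oligonucleotide chip (780 gene probes). Differential expression >1.5 was taken as significant.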

MONO-MAC-6 [7] = experiment: Upregulation of PTGS2 mRNA expression level in LPS-stimulated human MONO-MAC-6 cells at 5 uM preincubated for 30 mins followed by LPS stimulation measured after 4 hrs by oligonucleotide array hybridization assay (reference value: 5.29); type: functional
PBMC = experiment: Inhibition of TNFalpha-stimulated apoptosis in human PBMC assessed as apoptotic cells at 2 uM preincubated for 30 mins followed by TNFalpha stimulation measured after 4 hrs by YO-PRO-1/Hoechst 33342 staining based assay relative to control; type: functional; set-up: scale not given: the % may be the effect or the level left
Outline: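 PBMC pre-incubated 30 min with 2 μM compound, then stimulated with mmLDL (27 μg/mL; line 5) or TNFalpha (3 ng/mL; line 1) for 4 h. Apoptotic cells stained with YO-PRO-1 and all cells with Hoechst 33342. Each plate had control, stimulus, compound alone and compound plus stimulus; n = 3. Values are on a 0% (untreated control, corrected for spontaneous apoptosis) to 100% (stimulus alone) scale; means ± SE.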

MONO-MAC-6 [8] = experiment: Downregulation of CCL4 mRNA expression level in human MONO-MAC-6 cells at 5 uM incubated for 30 mins measured after 4 hrs by oligonucleotide array hybridization assay relative to control; type: functional; outline: as §1
MONO-MAC-6 [9] = experiment: Upregulation of IL-6 mRNA expression level in LPS-stimulated human MONO-MAC-6 cells at 5 uM preincubated for 30 mins followed by LPS stimulation measured after 2 hrs by qRT-PCR method (reference value: […]); type: functional
MONO-MAC-6 [10] = experiment: Downregulation of IL-6 mRNA expression level in LPS-stimulated human MONO-MAC-6 cells at 5 uM preincubated for 30 mins followed by LPS stimulation measured after 6 hrs by qRT-PCR method (reference value: 5.09); type: functional
MONO-MAC-6 [11] = experiment: Downregulation of ICAM1 mRNA expression level in LPS-stimulated human MONO-MAC-6 cells at 5 uM preincubated for 30 mins followed by LPS stimulation measured after 2 hrs by oligonucleotide array hybridization assay (reference value: 1.94); type: functional; outline: as §1
MONO-MAC-6 [12] = experiment: Downregulation of CXCL3 mRNA expression level in human MONO-MAC-6 cells at 5 uM incubated for 30 mins measured after 6 hrs by oligonucleotide array hybridization assay relative to control; type: functional; outline: as §1
MONO-MAC-6 [13] = experiment: Downregulation of ICAM1 mRNA expression level in human MONO-MAC-6 cells at 5 uM incubated for 30 mins measured after 2 hrs by oligonucleotide array hybridization assay relative to control; type: functional; outline: as §1
MONO-MAC-6 [14] = experiment: Downregulation of PTGS2 mRNA expression level in LPS-stimulated human MONO-MAC-6 cells at 5 uM preincubated for 30 mins followed by LPS stimulation measured after 6 hrs by oligonucleotide array hybridization assay (reference value: 3.58); type: functional; outline: as §1
[15] = biological target: T1, Sphingomyelin phosphodiesterase (Homo sapiens); experiment: Inhibition of mmLDL-stimulated acid sphingomyelinase in human PBMC lysates at 2 to 50 uM preincubated for 30 mins followed by mmLDL stimulation measured after 4 hrs by YO-PRO-1/Hoechst 33342 staining based assay

Compound: COc1ccc(CCN(C)CCCn2c3ccccc3c3ccccc32)cc1
- fold change (FC) (MONO-MAC-6 [1]): 1.2
- fold change (FC) (MONO-MAC-6 [2]): 1.16
- inhibition [3]: inactive
- fold change (FC) (MONO-MAC-6 [4]): 1.16
- Ratio [5]: 2.45
- fold change (FC) (MONO-MAC-6 [6]): 1.05
- fold change (FC) (MONO-MAC-6 [7]): 4.07
- Activity (PBMC): 19%
- fold change (FC) (MONO-MAC-6 [8]): 1.55
- fold change (FC) (MONO-MAC-6 [9]): 6.12
- fold change (FC) (MONO-MAC-6 [10]): 1.1
- fold change (FC) (MONO-MAC-6 [11]): 1.14
- fold change (FC) (MONO-MAC-6 [12]): 4.67
- fold change (FC) (MONO-MAC-6 [13]): 1.28
- fold change (FC) (MONO-MAC-6 [14]): 1.06
- inhibition [15]: Active
